Laboratory results published in ChEMBL document CHEMBL4325904 (Eur J Med Chem, 2019).
The source made the active and inactive calls. The rule behind the calls is not given here.

How the values were obtained:
[1] = biological target: T1, Polyamine deacetylase HDAC10 (Homo sapiens, UniProt Q969S8); assay: Inhibition of human HDAC10 using RHKK-Ac as substrate by fluorimetric assay
T1 sequence (Q969S8 whole entry): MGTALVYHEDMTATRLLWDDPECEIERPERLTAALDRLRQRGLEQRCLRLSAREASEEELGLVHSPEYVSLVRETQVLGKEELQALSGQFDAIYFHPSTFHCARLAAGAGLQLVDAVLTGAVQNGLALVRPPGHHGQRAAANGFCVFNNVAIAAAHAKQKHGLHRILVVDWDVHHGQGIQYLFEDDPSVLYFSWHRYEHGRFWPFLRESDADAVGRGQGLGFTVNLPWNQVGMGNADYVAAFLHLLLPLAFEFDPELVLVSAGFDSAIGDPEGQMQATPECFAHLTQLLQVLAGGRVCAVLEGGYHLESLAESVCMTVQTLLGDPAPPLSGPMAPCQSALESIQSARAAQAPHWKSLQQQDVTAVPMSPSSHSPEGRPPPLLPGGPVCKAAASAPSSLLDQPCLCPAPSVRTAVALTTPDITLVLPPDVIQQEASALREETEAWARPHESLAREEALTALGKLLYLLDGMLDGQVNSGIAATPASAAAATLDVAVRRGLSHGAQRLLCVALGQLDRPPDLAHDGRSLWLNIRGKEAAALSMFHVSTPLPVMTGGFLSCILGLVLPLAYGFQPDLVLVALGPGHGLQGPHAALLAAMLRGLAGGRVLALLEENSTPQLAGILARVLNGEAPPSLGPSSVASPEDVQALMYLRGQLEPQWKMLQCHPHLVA

Homo sapiens [2] = species on record: Homo sapiens; assay: Selectivity ratio of IC50 for recombinant full length C-terminal GST-tagged human HDAC2 (1 to 488 residues) to IC50 for recombinant N-terminal GST-tagged human HDAC6 (1 to 1215 residues)
Homo sapiens [3] = species on record: Homo sapiens; assay: Selectivity ratio of IC50 for human recombinant full length C-terminal His-tagged HDAC3 (1 to 428 residues)/N-terminal GST-tagged NCOR2 (395 to 489 residues) to IC50 for recombinant N-terminal GST-tagged human HDAC6 (1 to 1215 residues)
Histone deacetylase 4 = Histone deacetylase 4 (Homo sapiens, UniProt P56524); assay: Inhibition of recombinant N-terminal GST-tagged /C-terminal His-tagged human HDAC4 (627 to 1084 residues) expressed in Baculovirus infected insect cells using Boc-Lys(trifluoroacetyl)-AMC as substrate by fluorimetric assay
[4] = Drug uptake in human A549 cells cytoplasm at 1 uM after 2 hrs by naphthalimide dye-based inverted light fluorescence confocal microscopic analysis; type: ADME, subcellular; conditions: a549, 2 h
In short: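 A549 cells incubated 2 hours with compound at 1 µM; intracellular distribution imaged by confocal microscopy with 405 nm laser excitation, emission collected at 460–560 nm.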

Histone deacetylase 9 = Histone deacetylase 9 (Homo sapiens, UniProt Q9UKV0); assay: Inhibition of human HDAC9 using Boc-Lys(trifluoroacetyl)-AMC as substrate by fluorimetric assay
Histone deacetylase 2 = Histone deacetylase 2 (Homo sapiens, UniProt Q92769); assay: Inhibition of recombinant full length C-terminal GST-tagged human HDAC2 (1 to 488 residues) expressed in insect cells using RHK-K(Ac)-AMC as substrate by fluorimetric assay
Danio rerio = assay: Antiangiogenic activity in zebrafish embryo assessed as effect on blood vessel development at 10 uM administered from 24 to 50 hrs post fertilization for 24 hrs and measured after 72 hrs by alkaline phosphatase assay; type: functional, organism-based
In short: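 Zebrafish embryos exposed at 10 µM from 24–50 hpf alongside vehicle-only controls; at 72 hpf embryos stained with alkaline phosphatase to visualise blood vessels.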

Histone deacetylase 1 = Histone deacetylase 1 (Homo sapiens, UniProt Q13547); assay: Inhibition of recombinant full length C-terminal FLAG/His-tagged human HDAC1 (1 to 482 residues) expressed in sf21 cells using RHK-K(Ac)-AMC as substrate by fluorimetric assay
Histone deacetylase 7 = biological target: T2, Histone deacetylase 7 (Homo sapiens, UniProt Q8WUI4); assay: Inhibition of recombinant N-terminal GST-tagged human HDAC7 (518 to 991 residues) expressed in Baculovirus infected insect cells using Boc-K(Ac)-AMC as substrate by fluorimetric assay
T2 sequence (Q8WUI4 whole entry): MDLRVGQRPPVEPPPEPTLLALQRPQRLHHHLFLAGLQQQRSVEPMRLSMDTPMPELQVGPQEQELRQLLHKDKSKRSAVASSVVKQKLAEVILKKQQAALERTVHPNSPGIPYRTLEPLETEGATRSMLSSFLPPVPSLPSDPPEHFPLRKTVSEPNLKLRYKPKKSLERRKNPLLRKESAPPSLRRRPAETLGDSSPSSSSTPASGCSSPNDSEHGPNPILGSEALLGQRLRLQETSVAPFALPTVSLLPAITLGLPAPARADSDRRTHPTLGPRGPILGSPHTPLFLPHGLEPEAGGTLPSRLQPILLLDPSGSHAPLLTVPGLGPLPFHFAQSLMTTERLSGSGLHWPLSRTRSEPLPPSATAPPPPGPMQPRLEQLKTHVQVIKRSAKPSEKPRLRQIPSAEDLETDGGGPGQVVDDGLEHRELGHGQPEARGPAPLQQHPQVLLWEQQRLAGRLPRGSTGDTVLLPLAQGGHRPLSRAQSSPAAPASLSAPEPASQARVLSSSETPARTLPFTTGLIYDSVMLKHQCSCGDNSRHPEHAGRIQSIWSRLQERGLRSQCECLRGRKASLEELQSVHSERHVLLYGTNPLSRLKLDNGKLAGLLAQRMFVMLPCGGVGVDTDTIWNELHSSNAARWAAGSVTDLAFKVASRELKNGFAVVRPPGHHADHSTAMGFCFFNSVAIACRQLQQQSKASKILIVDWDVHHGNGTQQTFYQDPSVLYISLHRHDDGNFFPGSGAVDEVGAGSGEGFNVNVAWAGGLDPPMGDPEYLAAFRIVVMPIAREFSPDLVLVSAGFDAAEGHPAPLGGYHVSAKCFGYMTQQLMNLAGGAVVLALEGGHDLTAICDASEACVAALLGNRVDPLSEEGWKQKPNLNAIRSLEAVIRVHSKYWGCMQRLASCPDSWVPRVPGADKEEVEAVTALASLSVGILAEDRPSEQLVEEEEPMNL

Kasumi 1 = assay: Antiproliferative activity against human Kasumi-1 cells after 72 hrs by resazurin dye-based assay; type: functional, cell-based; conditions: Kasumi 1, 72 h
In short: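 KASUMI-1 cells incubated with compounds for 72 hr; viability read with resazurin reagent. IC50 taken as the mean of three experiments, each run in duplicate.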

Homo sapiens [5] = species on record: Homo sapiens; assay: Selectivity ratio of IC50 for recombinant N-terminal GST-tagged human HDAC7 (518 to 991 residues) to IC50 for recombinant N-terminal GST-tagged human HDAC6 (1 to 1215 residues)
[6] = Drug uptake in zebrafish embryo vasculature at 1 to 20 uM administered from 24 to 50 hrs post fertilization for 24 hrs and measured after 72 hrs by fluorescence microscopic analysis; type: ADME, Danio rerio; conditions: in vivo
In short: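 Zebrafish embryos treated with 1, 10 or 20 µM from 24–50 hpf, with 0 µM controls; trunk and tail imaged at 72 hpf by fluorescence microscopy (λex 480 nm, λem 517 nm).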

Chain of Histone deacetylase 1 (Q13547 whole entry, the tested form may be a part): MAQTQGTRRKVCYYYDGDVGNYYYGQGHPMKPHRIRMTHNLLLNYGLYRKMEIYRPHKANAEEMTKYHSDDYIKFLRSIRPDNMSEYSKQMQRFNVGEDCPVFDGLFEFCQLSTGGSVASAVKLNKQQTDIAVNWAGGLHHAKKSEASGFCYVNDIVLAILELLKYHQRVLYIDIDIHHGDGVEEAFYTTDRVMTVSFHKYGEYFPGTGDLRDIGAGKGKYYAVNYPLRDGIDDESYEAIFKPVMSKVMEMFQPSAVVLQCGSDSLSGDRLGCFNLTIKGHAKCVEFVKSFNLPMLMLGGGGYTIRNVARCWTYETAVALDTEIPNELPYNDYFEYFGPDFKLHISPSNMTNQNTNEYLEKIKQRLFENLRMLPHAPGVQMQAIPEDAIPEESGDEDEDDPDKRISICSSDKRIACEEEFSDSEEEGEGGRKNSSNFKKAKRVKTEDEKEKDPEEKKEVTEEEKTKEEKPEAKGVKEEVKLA
Chain of Histone deacetylase 4 (P56524 whole entry, the tested form may be a part): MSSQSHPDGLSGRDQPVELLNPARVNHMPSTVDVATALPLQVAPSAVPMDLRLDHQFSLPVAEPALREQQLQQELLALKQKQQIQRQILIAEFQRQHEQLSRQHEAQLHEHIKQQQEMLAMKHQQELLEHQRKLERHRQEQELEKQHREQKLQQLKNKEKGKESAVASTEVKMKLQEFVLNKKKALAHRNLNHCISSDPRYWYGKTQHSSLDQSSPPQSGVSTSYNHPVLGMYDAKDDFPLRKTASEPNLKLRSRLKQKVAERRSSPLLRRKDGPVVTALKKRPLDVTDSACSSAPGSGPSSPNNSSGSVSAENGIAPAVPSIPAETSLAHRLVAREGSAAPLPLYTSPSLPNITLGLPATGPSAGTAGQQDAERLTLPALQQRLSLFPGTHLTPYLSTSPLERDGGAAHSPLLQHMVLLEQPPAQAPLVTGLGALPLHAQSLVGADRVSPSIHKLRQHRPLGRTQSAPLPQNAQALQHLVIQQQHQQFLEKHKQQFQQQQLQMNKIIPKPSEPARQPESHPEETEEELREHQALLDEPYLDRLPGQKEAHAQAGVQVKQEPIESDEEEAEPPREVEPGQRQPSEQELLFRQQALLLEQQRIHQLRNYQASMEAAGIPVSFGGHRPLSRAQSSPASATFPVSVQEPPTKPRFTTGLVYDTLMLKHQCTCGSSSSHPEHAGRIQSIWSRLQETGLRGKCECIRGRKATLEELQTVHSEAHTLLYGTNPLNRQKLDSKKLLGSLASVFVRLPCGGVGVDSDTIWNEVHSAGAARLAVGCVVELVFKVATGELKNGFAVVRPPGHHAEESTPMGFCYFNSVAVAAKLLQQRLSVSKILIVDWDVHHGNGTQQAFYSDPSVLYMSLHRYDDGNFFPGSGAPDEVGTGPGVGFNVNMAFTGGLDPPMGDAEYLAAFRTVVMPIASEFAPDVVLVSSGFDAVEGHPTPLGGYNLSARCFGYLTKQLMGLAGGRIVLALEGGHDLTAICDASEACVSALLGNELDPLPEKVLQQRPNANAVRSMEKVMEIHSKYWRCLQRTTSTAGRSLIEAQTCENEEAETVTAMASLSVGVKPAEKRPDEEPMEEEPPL
Chain of Histone deacetylase 2 (Q92769 whole entry, the tested form may be a part): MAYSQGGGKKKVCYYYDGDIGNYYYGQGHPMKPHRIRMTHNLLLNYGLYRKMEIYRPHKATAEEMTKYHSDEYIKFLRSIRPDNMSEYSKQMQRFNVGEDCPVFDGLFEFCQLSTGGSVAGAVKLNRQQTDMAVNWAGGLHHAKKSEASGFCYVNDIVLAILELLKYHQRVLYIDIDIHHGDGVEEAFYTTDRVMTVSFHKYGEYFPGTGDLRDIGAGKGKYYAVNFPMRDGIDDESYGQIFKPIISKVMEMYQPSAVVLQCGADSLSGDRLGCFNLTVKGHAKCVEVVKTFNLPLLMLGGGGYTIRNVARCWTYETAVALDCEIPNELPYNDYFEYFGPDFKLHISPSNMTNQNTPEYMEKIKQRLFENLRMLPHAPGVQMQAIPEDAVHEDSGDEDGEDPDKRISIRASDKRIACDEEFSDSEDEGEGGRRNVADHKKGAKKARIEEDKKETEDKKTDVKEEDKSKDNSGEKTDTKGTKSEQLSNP
Chain of Histone deacetylase 9 (Q9UKV0 whole entry, the tested form may be a part): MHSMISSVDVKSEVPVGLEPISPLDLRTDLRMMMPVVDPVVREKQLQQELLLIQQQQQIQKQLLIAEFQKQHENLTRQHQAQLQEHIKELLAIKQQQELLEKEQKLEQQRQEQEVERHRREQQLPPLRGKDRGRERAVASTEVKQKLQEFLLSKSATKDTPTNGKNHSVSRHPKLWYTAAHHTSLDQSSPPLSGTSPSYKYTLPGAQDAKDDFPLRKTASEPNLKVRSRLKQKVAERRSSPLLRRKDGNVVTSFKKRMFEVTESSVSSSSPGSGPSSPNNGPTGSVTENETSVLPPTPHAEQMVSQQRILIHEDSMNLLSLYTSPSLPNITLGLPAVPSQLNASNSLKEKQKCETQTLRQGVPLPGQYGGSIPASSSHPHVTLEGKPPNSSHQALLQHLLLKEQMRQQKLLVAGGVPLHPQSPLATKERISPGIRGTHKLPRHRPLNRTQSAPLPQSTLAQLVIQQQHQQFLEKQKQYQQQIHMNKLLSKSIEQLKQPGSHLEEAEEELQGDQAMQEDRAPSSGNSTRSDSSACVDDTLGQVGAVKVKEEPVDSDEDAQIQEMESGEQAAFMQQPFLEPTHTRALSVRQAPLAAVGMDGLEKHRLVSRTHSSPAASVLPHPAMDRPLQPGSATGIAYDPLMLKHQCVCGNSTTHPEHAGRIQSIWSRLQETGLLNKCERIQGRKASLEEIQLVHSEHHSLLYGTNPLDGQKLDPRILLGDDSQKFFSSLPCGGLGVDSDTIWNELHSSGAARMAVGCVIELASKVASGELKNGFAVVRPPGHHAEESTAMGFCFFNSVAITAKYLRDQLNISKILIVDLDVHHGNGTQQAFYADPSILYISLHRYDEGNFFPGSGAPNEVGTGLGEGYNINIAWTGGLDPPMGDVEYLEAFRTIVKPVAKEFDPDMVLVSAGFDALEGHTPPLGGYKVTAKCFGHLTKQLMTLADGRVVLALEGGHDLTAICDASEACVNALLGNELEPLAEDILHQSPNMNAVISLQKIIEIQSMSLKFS

| SMILES | IC50 [1] [nM] | Ratio IC50 (Homo sapiens [2]) | Ratio IC50 (Homo sapiens [3]) | IC50 (Histone deacetylase 4) [nM] | Drug uptake [4] | IC50 (Histone deacetylase 9) [nM] | IC50 (Histone deacetylase 2) [nM] | Activity (Danio rerio) | IC50 (Histone deacetylase 1) [nM] | IC50 (Histone deacetylase 7) [nM] | IC50 (Kasumi 1) [nM] | Ratio IC50 (Homo sapiens [5]) | Drug uptake [6] |
| --- | --- | --- | --- | --- | --- | --- | --- | --- | --- | --- | --- | --- | --- |
| CCCNc1ccc2c3c(cccc13)C(=O)N(CCCCCC(=O)NO)C2=O | 320 | 88 | 23 | > 10000 | Active | > 10000 | 420 | Active | 590 | 9400 | 96 | 1900 | Active |
| O=C(CCCCCN1C(=O)c2cccc3c(NCc4ccccc4)ccc(c23)C1=O)NO | 660 | 240 | 100 to 103 | 5500 | Active | 9300 | 850 | Active | 1980 | 3200 | 360 | 910 | Active |
